The list is not random: actives were taken first. Their share in the collection is about 4.1%.
APP 5'UTR act: activates APP 5'UTR luciferase reporter; activation, % at 2 µM; hit rate 1% among 190,000; SH-SY5Y APP 5'UTR luciferase reporter, luminescence; zero percent = DMSO vehicle wells;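 active = activation above a set limit, based on mean plus 3 SD of controls, cut at about 140% in these data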
FLuc stim CS: affects firefly luciferase, flagging false hits in luciferase stimulation screens | P08659 | ATPlite luciferase biochemical, luminescence, 10 min; 0 = ATP-free wells, 1 = DMSO control | activation factor at 10 µM | 200,000 tested, under 10 active;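 active = luciferase activation factor, scaled between plate controls, of at least 2 with compound at 10 µM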
Target sequence (P08659 whole entry, looked up): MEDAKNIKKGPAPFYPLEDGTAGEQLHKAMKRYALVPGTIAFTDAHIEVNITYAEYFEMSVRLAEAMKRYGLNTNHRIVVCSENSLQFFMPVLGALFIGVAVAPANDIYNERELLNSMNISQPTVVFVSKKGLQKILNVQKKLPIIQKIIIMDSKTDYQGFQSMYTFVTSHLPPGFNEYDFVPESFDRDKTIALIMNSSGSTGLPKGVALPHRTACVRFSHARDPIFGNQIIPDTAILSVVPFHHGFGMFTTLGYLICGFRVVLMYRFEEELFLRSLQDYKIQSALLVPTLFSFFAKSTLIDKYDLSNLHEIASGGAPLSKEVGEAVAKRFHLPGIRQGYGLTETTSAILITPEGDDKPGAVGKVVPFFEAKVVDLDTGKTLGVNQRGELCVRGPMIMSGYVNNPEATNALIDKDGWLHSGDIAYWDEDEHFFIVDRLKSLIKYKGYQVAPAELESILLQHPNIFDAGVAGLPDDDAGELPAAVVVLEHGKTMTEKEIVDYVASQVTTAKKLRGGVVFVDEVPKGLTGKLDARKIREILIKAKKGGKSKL
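Material: Luciferase/luciferin reagent mix | Doses: Test compounds dosed from 2 mM stocks in 100% DMSO | Timing: 10 min incubation after luciferase reagent addition, room temperature | Measured by: Luminescence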
STAT1 activator: STAT1 signaling activation. NIH 3T3 STAT1-luciferase reporter, IFN-gamma, luminescence; 100% = IFN-gamma alone, no compound. activation (% of control), % at 5.5 µM. hit rate 2.6% among 200,000;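 active = activation above the screen-wide mean activation plus 3 SD, cut at about 130% in these data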;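 also: raw ratio to IFN-gamma control signal so 100% means no change and 0% no light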
NF-kB neuron act: compounds increasing NF-kB expression in human neuronal cells. fold change at 12.5 µM. NF-kB reporter expression; active compounds read high. hit rate 1.6% among 190,000; in the data active = fold change above about 3.3
FLuc inhib CS: inhibits firefly luciferase, flagging false hits in luciferase inhibition screens; hit rate 1.5% among 200,000; inhibition, % at 10 µM; ATPLite firefly luciferase biochemical luminescence, 10 min; P08659;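 active = inhibition above about 50% when tested at 10 µM, limit read from the data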
Starred values were filed as active, the others as inactive; . = no result shown.

SMILES	APP 5'UTR act	FLuc stim CS	STAT1 activator	NF-kB neuron act	FLuc inhib CS
COc1ccc(N(CC(=O)Nc2nccs2)S(=O)(=O)c2c(C)[nH]c(=O)[nH]c2=O)cc1	14	0.9	99	1.2	7
CCNc1nc(C)c2cc(Br)c(=O)n(CC)c2n1	-17	1	139*	1.6	-3
Cc1ccc(C(=O)OCC(=O)c2ccc(Cl)s2)s1	-2	0.6	131*	2.1	41
CC(=O)c1c(C)[nH]c(C(=O)OCc2ccccc2)c1C	50	1	142*	2.2	3
c1ccc2sc(SCc3ccc(-c4nnco4)cc3)nc2c1	121	0.9	119	4.2*	7
Brc1ccc(-c2ncc(-c3ccccc3)cn2)cc1	31	0.7	139*	5.7*	32
Clc1ccc2[nH]c(-c3ccccc3)cc2c1	119	1	138*	3.9*	1
CCNC(=O)Nc1nc2ccccc2s1	77	0.8	146*	2.6	24
O=C(Nc1nc2ccccc2[nH]1)C12CC3CC(CC(C3)C1)C2	79	0.5	132*	3.1	50*
CCCCc1[nH]c(=O)c(C#N)c2c1CSC(C)(C)C2	9	1	109	0.86	-4
O=C(Nc1nccs1)c1ccc(-c2ccc(Cl)cc2Cl)o1	126	0.3	146*	2.3	69*
O=c1c2ccccc2nnn1CSc1nnc2ccccn12	78	1	146*	1.7	-2
CCCCC(CC)CNC(=O)CCS(=O)(=O)c1cccc2nsnc12 (stereo unspecified)	0	1	108	1.1	-1
COc1ccc(C2CC(c3ccc4ccccc4c3)=NN2C(=O)CN2CCC(C(N)=O)CC2)cc1 (stereo unspecified)	41	1	121	1	-3
CCOC(=O)N1CCN(C(=S)NC(C)(C)C)CC1	-3	1.1	102	1.5	-8
COc1ccc(C2NN=C(c3ccc(C)cc3)S2)cc1OC (stereo unspecified)	164*	0.2	136*	3.5*	79*
O=C(c1ccc2c(c1)OCCCO2)c1cccs1	140*	0.6	127	4*	42
Cc1ccc(NC(=O)CCn2nnc3ccccc32)c(C)c1	17	1.1	112	2.5	-9
COCCCNS(=O)(=O)c1ccc(S(=O)(=O)N2CCCC2)cc1	6	1	98	1.1	3
Cc1ccc(/C=C/C(=O)OCC(=O)NCCN2C(=O)CSC2=O)o1	22	1	98	1.3	-2
COc1cc(NC(=O)c2cc3sccc3n2C)cc(OC)c1	104	0.8	132*	2.5	20
Cc1ccc(OCCn2cnc3ccccc3c2=O)c([N+](=O)[O-])c1	105	1	136*	1.9	-1
CC(CC(=O)Nc1nc2ccccc2[nH]1)c1ccccc1 (stereo unspecified)	123	0.8	145*	2.5	25
CC(=O)Nc1sc2c(c1C#N)CCCC2	9	1.1	103	1	-5
CC(C)NC(=O)c1cc(-c2cccs2)on1	62	0.9	122	4*	8
SMILES	APP 5'UTR act	FLuc stim CS	STAT1 activator	NF-kB neuron act	FLuc inhib CS
O=C(NNC1=NCCCCC1)Nc1cccc(Cl)c1	58	1	136*	1.1	3
O=C(Cc1cccs1)Nc1ccc(-c2nc3ccccc3[nH]2)cc1	152*	0.5	145*	2.7	47
COc1ccc(N(C(=O)Cn2cnc3ccccc32)C(C(=O)NC2CCCCC2)c2ccccc2)cc1 (stereo unspecified)	5	1.1	106	0.76	-5
Brc1cccc(-c2n[nH]c(-c3ccccc3)n2)c1	132	0.9	138*	3.9*	12
Cc1ccc(-c2nc3n(n2)Cc2ccccc2-3)cc1	197*	0.1	78	4.2*	92*
C/C(=N\NC(=O)C(N)=O)c1ccc(Br)cc1	4	1	94	1.4	-1
COc1nc(-c2ccccc2)ccc1-c1noc(-c2ccco2)n1	10	1	145*	3.7*	-2
Cc1cc2oc(C(=O)NCc3ccc4c(c3)OCO4)c(C)c2cc1C	14	1	97	0.98	-4
CC1CC(C)CN(CCCNC(=O)c2cc3c(=O)[nH]c4ccccc4c3n2C)C1 (stereo unspecified)	-3	1	99	1.3	-3
Cc1cccn2cc(-c3ccc(F)cc3)nc12	128	0.4	130*	5.8*	59*
CC(C)(C)C(=O)Nc1ccc(-c2cn3ccsc3n2)cc1	158*	0	72	3.3*	96*
Nc1ccccc1C(=O)N/N=C1\C2CN3CCN(C2)CC1(c1ccccc1)C3	51	1	130*	1.8	0
c1ccc(-n2cnc3cc(NCc4ccncc4)ccc32)cc1	-3	0.9	122	1.3	11
NC(=S)Cc1nc2n(n1)Cc1ccccc1-2	10	1	105	0.84	-3
O=C1NC(=S)N/C1=C/C=C/c1ccccc1	0	1	134*	2.5	4
Cc1c(NC(=O)c2cccc(F)c2)c(=O)n(-c2ccccc2)n1C	-7	1	96	1.1	-1
CCC1(C)C2(C#N)C(N)=NC(OC)(OC)C12C#N (stereo unspecified)	19	1	98	0.95	-5
Clc1ccc(SCc2cc(N3CCOCC3)nc(-c3ccccn3)n2)cc1	-28	1	96	1.1	-4
O=[N+]([O-])c1ccc2nc(-c3ccccc3)oc2c1	53	0.8	148*	2.1	18
Cc1ccc(NC(=O)C(=O)NCC2CCCO2)cc1C (stereo unspecified)	115	0.9	142*	2.7	9
O=C(Cn1nnc(-c2ccccc2)n1)N1CCN(c2ccc(F)cc2)CC1	-2	1.1	108	1.1	-6
Cc1cc(NC(=O)/C=C/c2ccccc2Cl)n(-c2nc3ccccc3[nH]2)n1	74	0.2	103	1.3	76*
C/C(=N/N=C/c1ccc(N(C)C)cc1)c1ccccc1	189*	0.2	133*	1.7	77*
COc1ccc(CNCC(=O)Nc2cccc(S(N)(=O)=O)c2)cc1	-3	1	98	1.1	4
CC1(C)CC(=O)C(N=Nc2cc(Cl)c(Cl)c(Cl)c2)=C(O)C1	-6	1	98	0.81	-2
SMILES	APP 5'UTR act	FLuc stim CS	STAT1 activator	NF-kB neuron act	FLuc inhib CS
CCN1C(=O)/C(=C2\SC(=S)N(CCCOC)C2=O)c2ccccc21	-1	1	99	0.96	4
CCN(CC1CCCO1)C(=O)CCc1nnc(Cc2ccc3c(c2)OCO3)o1 (stereo unspecified)	11	1.1	96	1.3	-6
Cc1cccc(NC(=O)c2ccc(COc3ccc(Cl)cc3Cl)o2)n1	1	1	101	1.1	2
CC(C)(C)c1ccc(/C=C/C(=O)Nc2nncs2)cc1	168*	0.8	126	1.2	16
CCOC(=O)CN(c1ccccc1)S(=O)(=O)c1ccc(F)cc1	21	1	104	1.1	1
COc1ccc(-c2cc(OC)c3ccccc3n2)cc1	11	1	95	1.1	3
O=C(Cn1nnc2ccccc21)NCc1ccccc1	59	1	144*	2.4	0
